This note sets out measurements from BindingDB's records for doi:10.1021/acs.jmedchem.5b01146 (University of California Irvine, 2016).

Each structure is given as a SMILES string.

This data set has as its target Cytochrome P450 3A4 (Homo sapiens, UniProt P08684). Description: Binding affinity to C-terminal four-histidine tagged human CYP3A4delta3 to 24 residues expressed in Escherichia coli assessed as spectral dissociation constant by spectrophotometric method. In short, it runs like this:
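Purified recombinant CYP3A4 titrated in 50 mM phosphate pH 7.4 with 20% glycerol and 1 mM DTT, adding small aliquots of compound in DMSO (final solvent <2%). Absorbance spectra recorded on a spectrophotometer. Ks obtained by one- or two-site saturation fitting of absorbance change versus ligand concentration.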

Cytochrome P450 3A4, sequence (P08684 whole entry, the tested form may be a part): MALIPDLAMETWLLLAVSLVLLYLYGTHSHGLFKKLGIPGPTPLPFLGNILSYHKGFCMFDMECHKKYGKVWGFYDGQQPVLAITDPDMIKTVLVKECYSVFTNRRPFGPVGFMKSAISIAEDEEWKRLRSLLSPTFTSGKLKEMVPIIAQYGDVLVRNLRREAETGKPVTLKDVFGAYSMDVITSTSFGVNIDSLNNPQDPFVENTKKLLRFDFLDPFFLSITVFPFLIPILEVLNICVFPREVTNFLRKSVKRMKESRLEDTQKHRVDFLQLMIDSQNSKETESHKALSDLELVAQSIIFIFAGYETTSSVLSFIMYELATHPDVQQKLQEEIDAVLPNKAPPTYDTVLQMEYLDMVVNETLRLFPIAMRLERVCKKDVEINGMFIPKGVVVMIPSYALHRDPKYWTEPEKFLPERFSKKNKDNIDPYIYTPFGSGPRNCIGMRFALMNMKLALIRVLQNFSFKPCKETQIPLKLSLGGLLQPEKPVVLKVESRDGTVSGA

`c1ccncc1` [CHEBI:16227]: the dissociation constant (Kd) came out at 4.5 mM.

Consider `CC(C)(C)OC(=O)NCCCCCC(=O)NCc1cccnc1`, for which the dissociation constant Kd was found to be 0.105 mM.

As a reminder, the Kd is the free concentration of one partner at which half of the binding sites on the other are occupied at equilibrium, for simple one-to-one binding.
